The text below walks through data of article PMC3114641 (ACS medicinal chemistry letters, 2011).

As a reminder, the Kd is the free concentration of one partner at which half of the binding sites on the other are occupied at equilibrium, for simple one-to-one binding. A word on the koff: it is the first-order rate constant of dissociation. Lower therefore signals a long-lived complex. In general, kon refers to a measure of how fast the partners come together. A high value points to fast association.

Like-named read-outs stand apart in the source and are kept apart here.

The target of assay [1] is T1, chicken riboflavin binding protein (RfBP) (Gallus gallus, UniProt P02752).
T1 sequence (P02752 18-238): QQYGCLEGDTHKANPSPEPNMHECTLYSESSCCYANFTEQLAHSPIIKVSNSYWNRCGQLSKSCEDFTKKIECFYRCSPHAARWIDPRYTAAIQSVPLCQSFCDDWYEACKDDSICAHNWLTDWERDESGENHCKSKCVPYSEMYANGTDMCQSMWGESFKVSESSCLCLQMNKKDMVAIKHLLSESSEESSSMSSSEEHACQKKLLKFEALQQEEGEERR
Kind of assay: Isothermal titration calorimetry. As to conditions: ITC; for KD: KD = 1/KA. On the technique in general: Isothermal titration calorimetry measures the heat released or taken up as one component is titrated into another.

For assay [2], the target named is RfBP. As to conditions: fluorescence quenching, cited from earlier work.
In assay [3] the target is T2, RfBP (Gallus gallus, UniProt P02752).
T2 sequence (P02752 18-238): T1 sequence (P02752 18-238)
Kind of assay: SPR solution competition: inhibition of RfBP adsorption to RF. The class given is binding, chicken.

Assay [4] addresses T2, RfBP. Kind of assay: SPR direct binding of RfBP to ligand 1 immobilized on CM5 sensor chip. More on the design: species or system chicken. The gist of the method: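 Chicken RfBP was injected at 33.0 to 3.70 μM in HBS-EP buffer (pH 7.4) over a CM5 chip with an immobilized riboflavin-linker conjugate. Sensorgrams were fitted globally to a 1:1 Langmuir model to give kon and koff, and KD was derived from these kinetics. KD was also obtained by Scatchard analysis of bound RfBP against RfBP concentration.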

Where [5] appears, read: PBS pH 7.4, 25°C, calculated estimate.
[6] abbreviates: PBS pH 7.4, 25°C, calculated estimate (Table 2).
[7] abbreviates: 0.1M NaAc pH 4.0, 25°C, calculated estimate.
[8] abbreviates: 0.1M Phosphate pH 7.4, 25°C, calculated estimate.
[9] abbreviates: 0.1M Tris pH 9.0, 25°C, calculated estimate.

As for `CN(C)CCCN1c2ccccc2Sc2ccc(Cl)cc21` [Chlorpromazine, chlorpromazine], in assay [1], the “binding affinity towards the RfBP” value was “no binding affinity”. Further, the KD result in assay [1] (PBS pH 7.4, 25°C) is recorded as “No Binding Observed”.
Regarding `Cc1cc2nc3c(=O)[nH]c(=O)nc-3n(C)c2cc1C` [Lumiflavin, lumiflavin], in assay [1] (PBS pH 7.4, 25°C), the “n (binding stoichiometry)” value was found to be 1.08 ±0.07 and the ΔH is -11.5 ± 1.72 kcal/mol. In addition, the ΔG in assay [1] (setting [5]) is -9.85 kcal/mol. Also, the ΔS in assay [1] (setting [6]) is recorded as −0.02 kJ mol^−1 K^−1.
As to `OCCN1CCN(CCCN2c3ccccc3Sc3ccc(Cl)cc32)CC1` [Perphenazine, perphenazine], in assay [1], the “binding affinity towards the RfBP” value is given as “no binding affinity”. Moreover, the KD entry in assay [1] (PBS pH 7.4, 25°C) is “No Binding Observed”.
As to `Cc1cc2nc3c(=O)[nH]c(=O)nc-3n(C[C@H](O)[C@H](O)[C@H](O)CO)c2cc1C` [RF, riboflavin], the results for the Kd in assay [2] (0.01M phosphate buffer) and in assay [2] (0.1 M phosphate buffer) were 1.3 nM and 2 nM, respectively. The “inhibitory activity, fold more potent than N(3) derivative 1” value in assay [3] (SPR Ki comparison) was “approximately 7 fold”. Also, the “n (binding stoichiometry)” value was determined as 0.70±0.04 in assay [1] (0.1M NaAc pH 4.0, 25°C); 0.81±0.03 in assay [1] (0.1M Phosphate pH 7.4, 25°C); 0.82±0.03 in assay [1] (0.1M Tris pH 9.0, 25°C); 0.78±0.02 in assay [1] (PBS pH 7.4, 25°C). Further, the ΔH is -24.07 ± 2.49 kcal/mol in assay [1] (0.1M NaAc pH 4.0, 25°C); -19.6 ± 1.36 kcal/mol in assay [1] (0.1M Phosphate pH 7.4, 25°C); -23.7 ± 2.15 kcal/mol in assay [1] (0.1M Tris pH 9.0, 25°C); -21.8 ± 1.36 kcal/mol in assay [1] (PBS pH 7.4, 25°C). The ΔG in assay [1] (setting [7]) was -9.99 kcal/mol; in assay [1] (setting [8]), -11.1 kcal/mol; in assay [1] (setting [9]), -10.2 kcal/mol; in assay [1] (setting [5]) it was -11.4 kcal/mol. Moreover, the ΔS in assay [1] (setting [7]) is -0.0478 kcal/mol; in assay [1] (setting [8]), -0.0287 kcal/mol; in assay [1] (setting [9]) it was -0.0454 kcal/mol; in assay [1] (PBS pH 7.4, 25°C, calculated estimate (Table 1)), -0.0359 kcal/mol; in assay [1] (setting [6]), −0.15 kJ mol^−1 K^−1.
Regarding `Cc1cc2nc3c(=O)n(CC(=O)NCCCN)c(=O)nc-3n(C[C@H](O)[C@H](O)[C@H](O)CO)c2cc1C` [compound 1], in assay [4], the Kd was 14500 nM, the koff was 0.00149 s⁻¹ and the kon was determined as 103 M⁻¹ s⁻¹. The “inhibition of RfBP adsorption to the surface” value in assay [3] (RfBP 11.1 µM, ligand concentrations above ~500 µM) is listed as “approximately 90%”.
